Results as given in ChEMBL document CHEMBL1208742, “Synthesis and evaluation of beta-carboline derivatives as inhibitors of human immunodeficiency virus” (Bioorg Med Chem Lett, 2010).
pIC50: −log10 of the molar value. Active and inactive are the calls of the source. The calls are words filed in the database; no cut-off is given here.

Tests used:
[1] = test system: Human immunodeficiency virus 1; assay: Antiviral activity against HIV1 NL4.3 infected in human CEM-GFP cells assessed as inhibition p24 antigen production at non cytotoxic concentration after 8 days by ELISA; type: functional
Outline: (§1)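 CEM-GFP T cells carry a stably integrated LTR-driven GFP gene that is trans-activated by Tat on infection. Cells were infected with HIV-1 NL4.3 at MOI 0.05 and incubated with compound for up to 8 days post infection. Viral p24 was read by ELISA. Line 2 was tested at each compound's non-cytotoxic concentration. IC50 is 50% protection from virus, n = 3.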

[2] = Cytotoxicity against human CEM cells expressing green fluorescent protein assessed as oncytotoxic concentration by MTT assay; type: cell-based, CCRF-CEM; conditions: read-out: Activity
Outline: (§2)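 MTT cell viability assay in CEM-GFP cells. CC50 is the concentration reducing proliferation by 50%, n = 3. The non-cytotoxic concentration was chosen from these MTT results for the antiviral testing.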

[3] = test system: Human immunodeficiency virus 1; assay: Antiviral activity against HIV1 NL4.3 infected in human CEM-GFP cells assessed as inhibition p24 antigen production after 8 days by ELISA; type: functional, organism-based; conditions: Human immunodeficiency virus 1, NL4.3, CEM-GFP, 192 h; outline: as §1
[4] = Cytotoxicity against human CEM cells expressing green fluorescent protein by MTT assay; type: cell-based, CCRF-CEM; outline: as §2
[5] = Therapeutic index, ratio of CC50 for human CEM cells expressing green fluorescent protein to IC50 for HIV1 NL4.3; type: cell-based, CCRF-CEM; conditions: read-out: TI
Outline: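 Therapeutic index is CC50 (MTT proliferation in CEM-GFP cells, n = 3) divided by IC50 (p24 ELISA protection of HIV-1 NL4.3-infected CEM-GFP cells, n = 3).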

In the case of `Cc1nc(C(=O)N2CCSCC2)cc2c3ccccc3n(Cc3ccc(F)cc3)c12`, the inhibition [1] was “inactive” and the MNTC [2] was 23.8 µM.

In the case of `COC(=O)c1cc2c3ccccc3n(Cc3ccccc3)c2c(C)n1`, the inhibition [1] was “inactive” and the MNTC [2] was 15.1 µM.

With `Cc1nc(C(=O)N2CCCCC2)cc2c1[nH]c1ccccc12` the inhibition [1] was “inactive” and the MNTC [2] was 1.71 µM.

Work on `Cc1cn([C@H]2C[C@H](N=[N+]=[N-])[C@@H](CO)O2)c(=O)[nH]c1=O` [ZIDOVUDINE] yielded a pIC50 [3] of 5.98 and a CC50 [4] of 23 µM.

In the case of `CCCCn1c2ccccc2c2cc(C(=O)N3CCSCC3)nc(C)c21`, the inhibition [1] was “inactive” and the MNTC [2] was 1.36 µM.

For `COC(=O)c1cc2c3ccccc3n3c(=O)ccc(n1)c23`, the inhibition [1] was “inactive” and the MNTC [2] was 3.59 µM.

With `CCCCn1c2ccccc2c2cc(C(=O)OC)nc(C)c21` the inhibition [1] was “inactive” and the MNTC [2] was 1.69 µM.

In the case of `Cc1nc(C(=O)N2CCSCC2)cc2c1[nH]c1ccccc12`, the “inhibition (INH)” value [1] was 16.9% and the MNTC [2] was 1.61 µM.

With `COC(=O)c1cc2c3ccccc3n(C)c2c(C)n1` the inhibition [1] was “inactive” and the MNTC [2] was 19.7 µM.

With `COC(=O)C1Cc2c([nH]c3ccccc23)C(C)=N1` (centres undefined) the “inhibition (INH)” value [1] was 17.26% and the MNTC [2] was 18.6 µM.

In the case of `CCCCn1c2c(c3ccccc31)CC(CCCC)(C(=O)OC)N=C2C` (centres undefined), the inhibition [1] was “inactive” and the MNTC [2] was 14.1 µM.

In the case of `CCn1c2ccccc2c2cc(C(=O)OC)nc(C)c21`, the inhibition [1] was “inactive” and the MNTC [2] was 3.73 µM.

In the case of `CC1=NC(C(=O)O)Cc2c1[nH]c1ccccc21` (centres undefined), the “inhibition (INH)” value [1] was 16.48% and the MNTC [2] was 17.5 µM.

Molecule `COC(=O)c1cc2c([nH]c3ccccc32)c(C=O)n1` has an MNTC [2] of 9.83 µM, a pIC50 [3] of 5.54 and a selectivity ratio [5] of 7. It also gave a CC50 [4] of 20.3 µM.

With `Cc1nc(C(=O)N2CCOCC2)cc2c1[nH]c1ccccc12` the inhibition [1] was “inactive” and the MNTC [2] was 27.1 µM.

For `CC(C)=CCn1c2ccccc2c2cc(C(=O)N3CCSCC3)nc(C)c21`, the inhibition [1] was “inactive” and the MNTC [2] was 19.8 µM.

In the case of `C#CCn1c2ccccc2c2cc(C(=O)N3CCSCC3)nc(C)c21`, the inhibition [1] was “inactive” and the MNTC [2] was 21.5 µM.

With `CCCCC1(C(=O)OC)Cc2c([nH]c3ccccc23)C(C)=N1` (centres undefined) the “inhibition (INH)” value [1] was 12.17% and the MNTC [2] was 8.39 µM.

With `Cc1nc(C(=O)N2CCSCC2)cc2c3ccccc3n(Cc3ccccc3)c12` the inhibition [1] was “inactive” and the MNTC [2] was 6.22 µM.

With `COC(=O)c1cc2c([nH]c3ccccc32)c(C)n1` the “inhibition (INH)” value [1] was 21.3% and the MNTC [2] was 4.17 µM.

With `CCCn1c2ccccc2c2cc(C(=O)OC)nc(C)c21` the inhibition [1] was “inactive” and the MNTC [2] was 3.54 µM.
